Reference: ChEMBL document CHEMBL1828518, “Arylazolylthioacetanilide. Part 8: Design, synthesis and biological evaluation of novel 2-(2-(2,4-dichlorophenyl)-2H-1,2,4-triazol-3-ylthio)-N-arylacetamides as potent HIV-1 inhibitors” (Eur J Med Chem, 2011)
The source made the active and inactive calls. No cut-off for these calls is given here.

Tests used:
[1] = system: Human immunodeficiency virus 1; test: Antiviral activity against HIV-1 3B infected in human MT4 cells assessed as inhibition of virus-induced syncytium formation after 5 days by MTT assay; assay type: functional, organism-based; details: Human immunodeficiency virus 1, 3B, MT4, 120 h
Procedure, shortened: (§1)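 MT-4 cells (exponentially growing, spun 5 min at 1000 rpm, resuspended at 6 × 10⁵ cells/mL) infected with HIV-1 IIIB or HIV-2 ROD at 100–300 CCID50. Compounds added at infection in triplicate wells as serial fivefold dilutions, with untreated infected and mock-infected controls. Viability read by MTT at 540 and 690 nm after 5 days, from the median OD of three wells.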

[2] = system: Human immunodeficiency virus 2; test: Antiviral activity against HIV-2 ROD infected in human MT4 cells assessed as inhibition of virus-induced syncytium formation after 5 days by MTT assay; assay type: functional, organism-based; details: Human immunodeficiency virus 2, ISOLATE ROD, MT4, 120 h; procedure, shortened: as §1
[3] = Cytotoxicity against human MT4 cells assessed as cell viability after 5 days by MTT assay; assay type: cell-based
Procedure, shortened: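 MT-4 cells at 6 × 10⁵ cells/mL, mock-infected with culture medium and run in parallel with the antiviral plates. Test compounds given as serial fivefold dilutions in triplicate wells. After 5 days viability read by MTT reduction to formazan at 540 and 690 nm, using the median OD of three wells.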

[4] = Selectivity index, ratio of CC50 for human MT4 cells to EC50 for HIV-1 3B infected in human MT4 cells; assay type: toxicity, cell-based; details: uninfected and infected with HIV-1 3B, read-out: Ratio CC50/EC50
Procedure, shortened: (§2)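 Selectivity index calculated as CC50 divided by EC50. Both values come from MTT readings taken 5 days after infection, on mock-infected and virus-infected MT-4 cells run in parallel.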

[5] = Selectivity index, ratio of CC50 for human MT4 cells to EC50 for HIV-2 ROD infected in human MT4 cells; assay type: toxicity, cell-based; details: uninfected and infected with HIV-2 ROD, read-out: Ratio CC50/EC50; procedure, shortened: as §2
[6] = system: Human immunodeficiency virus 1; test: Antiviral activity against HIV-1 3B harboring RT K103N and Y181C mutant infected in human MT4 cells assessed as inhibition of virus-induced syncytium formation after 5 days by MTT assay; assay type: functional, organism-based
Procedure, shortened: (§3)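 Exponentially growing MT-4 cells, pelleted and resuspended at 6 × 10⁵ cells/mL, were infected with virus stock at 100-300 CCID50. Test compounds were added at infection as serial fivefold dilutions, in triplicate wells. After 5 days, viability was read by MTT reduction at 540 and 690 nm using the median OD of three wells.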

[7] = system: Human immunodeficiency virus 1; test: Antiviral activity against HIV-1 3B harboring RT Y181C mutant infected in human MT4 cells assessed as inhibition of virus-induced syncytium formation after 5 days by MTT assay; assay type: functional, organism-based; procedure, shortened: as §3
[8] = system: Human immunodeficiency virus 1; test: Antiviral activity against HIV-1 3B harboring RT Y188L mutant infected in human MT4 cells assessed as inhibition of virus-induced syncytium formation after 5 days by MTT assay; assay type: functional, organism-based; procedure, shortened: as §3
[9] = system: Human immunodeficiency virus 1; test: Antiviral activity against HIV-1 3B harboring RT F227L and V106A mutant infected in human MT4 cells assessed as inhibition of virus-induced syncytium formation after 5 days by MTT assay; assay type: functional, organism-based; procedure, shortened: as §3
[10] = system: Human immunodeficiency virus 1; test: Antiviral activity against HIV-1 3B harboring RT E138K mutant infected in human MT4 cells assessed as inhibition of virus-induced syncytium formation after 5 days by MTT assay; assay type: functional, organism-based; details: Human immunodeficiency virus 1, 3B, MT4, 120 h; procedure, shortened: as §3
[11] = system: Human immunodeficiency virus 1; test: Antiviral activity against HIV-1 3B harboring RT K103N mutant infected in human MT4 cells assessed as inhibition of virus-induced syncytium formation after 5 days by MTT assay; assay type: functional, organism-based; details: Human immunodeficiency virus 1, 3B, MT4, 120 h; procedure, shortened: as §3
[12] = system: Human immunodeficiency virus 1; test: Antiviral activity against HIV-1 3B harboring RT L100I mutant infected in human MT4 cells assessed as inhibition of virus-induced syncytium formation after 5 days by MTT assay; assay type: functional, organism-based; details: Human immunodeficiency virus 1, 3B, MT4, 120 h; procedure, shortened: as §3
[13] = system: Human immunodeficiency virus 1; test: Ratio of EC50 for HIV-1 3B harboring RT K103N mutant infected in human MT4 cells to EC50 for wild type HIV-1 3B infected in human MT4 cells; assay type: functional
Procedure, shortened: (§4)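 Fold resistance is the EC50 against the drug-resistant strain divided by the EC50 against wild-type HIV-1 IIIB. Both values come from the same MT-4 assay: 5-day infection, MTT viability read-out, and serial fivefold compound dilutions in triplicate wells.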

[14] = system: Human immunodeficiency virus 1; test: Ratio of EC50 for HIV-1 3B harboring RT E138K mutant infected in human MT4 cells to EC50 for wild type HIV-1 3B infected in human MT4 cells; assay type: functional; procedure, shortened: as §4
[15] = system: Human immunodeficiency virus 1; test: Ratio of EC50 for HIV-1 3B harboring RT L100I mutant infected in human MT4 cells to EC50 for wild type HIV-1 3B infected in human MT4 cells; assay type: functional; procedure, shortened: as §4
[16] = molecular target: Human immunodeficiency virus type 1 reverse transcriptase (Human immunodeficiency virus 1, UniProt Q72547); test: Inhibition of HIV-1 reverse transcriptase assessed as inhibition of biotin-dUTP incorporation […] by colorimetry
Procedure, shortened: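 Purified recombinant HIV-1 RT with a […] template primer. Read-out is colorimetric detection of biotin-dUTP incorporated into the homopolymer template primer, with nucleotides linked to the microtiter plate.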

| Compound | EC50 [1] | EC50 [2] | CC50 at 120 h [3] | selectivity ratio [4] | selectivity ratio [5] | EC50 ([6]; Human immunodeficiency virus 1, 3B, MT4, 120 h) | inhibition [7] | inhibition [8] | inhibition [9] | inhibition [6] | EC50 [10] | EC50 [11] | EC50 [12] | Ratio EC50 [13] | Ratio EC50 [14] | Ratio EC50 [15] | IC50 [16] |
| --- | --- | --- | --- | --- | --- | --- | --- | --- | --- | --- | --- | --- | --- | --- | --- | --- | --- |
| O=c1[nH]cnc2c1ncn2[C@H]1CC[C@@H](CO)O1 [DIDANOSINE] | 8.86 µM | 16 µM | > 211 µM | > 24 | > 13 |  |  |  |  |  |  |  |  |  |  |  |  |
| NS(=O)(=O)c1ccc(NC(=O)CSc2nnc(Br)n2-c2ccc(C3CC3)c3ccccc23)c(Cl)c1 |  |  |  |  |  | 0.23 µM |  |  |  |  |  |  |  |  |  |  |  |
| O=C1Nc2ccc(Cl)cc2[C@@](C#CC2CC2)(C(F)(F)F)O1 [EFAVIRENZ] |  |  |  |  |  |  | inactive | inactive | inactive | inactive | 0.0055 µM | 0.108 µM | 0.054 µM |  |  |  |  |
| Cc1ccccc1NC(=O)CSc1ncnn1-c1ccc(Cl)cc1Cl | 32.4 µM | > 106 µM | 106 µM | 3 | < 1 |  |  |  |  |  |  |  |  |  |  |  |  |
| CCOC(=O)c1ccc(NC(=O)CSc2ncnn2-c2ccc(Cl)cc2Cl)c(Br)c1 | 4.68 µM | > 33.1 µM | 33.1 µM | 7 | < 1 |  | inactive | inactive | inactive | inactive | > 38.7 µM | 9.54 µM | 10.8 µM | 1.6 | >6.7 | 1.9 | 297 µM |
| O=C(CSc1ncnn1-c1ccc(Cl)cc1Cl)Nc1cccnc1Cl | 4.99 µM | > 98.5 µM | 98.5 µM | 20 | < 1 |  | inactive | inactive | inactive | inactive | 6.79 µM | 10.5 µM | 15.4 µM | 2.8 | 4.3 | 4.4 |  |
| Cc1ccnc2c1NC(=O)c1cccnc1N2C1CC1 [NEVIRAPINE] | 0.19 µM | > 15 µM | > 15 µM |  |  |  | inactive | inactive | inactive | inactive | 0.18 µM | 7.25 µM | 1.92 µM |  |  |  |  |
| COC(=O)c1ccc(NC(=O)CSc2ncnn2-c2ccc(Cl)cc2Cl)c(Br)c1 | 4.13 µM | > 59.3 µM | 59.3 µM | 14 | < 1 |  | inactive | inactive | inactive | inactive | ≥ 15.2 µM | 7.73 µM | 6.95 µM | 2.2 | >=4.3 | 2 | 385 µM |
| COC(=O)c1ccc(NC(=O)CSc2ncnn2-c2ccc(Cl)cc2Cl)cc1 | > 26.3 µM | > 26.3 µM | 26.3 µM | < 1 | < 1 |  |  |  |  |  |  |  |  |  |  |  |  |
| CC(=O)c1ccc(NC(=O)CSc2ncnn2-c2ccc(Cl)cc2Cl)c(Br)c1 | > 114 µM | > 114 µM | 114 µM | < 1 | < 1 |  |  |  |  |  |  |  |  |  |  |  |  |
| CCOC(=O)c1ccc(NC(=O)CSc2ncnn2-c2ccc(Cl)cc2Cl)cc1 | > 22.8 µM | > 22.8 µM | 22.8 µM | < 1 | < 1 |  |  |  |  |  |  |  |  |  |  |  |  |
| Cc1cc(C#N)cc(C)c1Oc1nc(Nc2ccc(C#N)cc2)nc(N)c1Br [ETRAVIRINE] |  |  |  |  |  |  | inactive | inactive | inactive | inactive | 0.008 µM | 0.00184 µM | 0.0046 µM | 0.62 | 2.6 | 1.54 |  |
| Nc1ccn([C@H]2CC[C@@H](CO)O2)c(=O)n1 [ZALCITABINE] | 0.75 µM | 0.88 µM | > 94 µM | > 127 | > 108 |  |  |  |  |  |  |  |  |  |  |  |  |
| O=C(CSc1ncnn1-c1ccc(Cl)cc1Cl)Nc1ccc(Cl)cc1Br | > 189 µM | > 189 µM | 189 µM | < 1 | < 1 |  |  |  |  |  |  |  |  |  |  |  |  |
| O=C(CSc1ncnn1-c1ccc(Cl)cc1Cl)Nc1ccccc1Cl | 6.21 µM | > 29.1 µM | 29.1 µM | 5 | < 1 |  | inactive | inactive | inactive | inactive | 20.9 µM | 16.1 µM | 21.4 µM | 2.8 | 3.6 | 3.7 |  |
| Cc1ccc(NC(=O)CSc2ncnn2-c2ccc(Cl)cc2Cl)c([N+](=O)[O-])c1 | > 285 µM | > 285 µM | > 285 µM |  |  |  |  |  |  |  |  |  |  |  |  |  |  |
| O=C(CSc1ncnn1-c1ccc(Cl)cc1Cl)Nc1ccccc1Br | 4.85 µM | > 95.1 µM | 95.1 µM | 20 | < 1 |  | inactive | inactive | inactive | inactive | 28.2 µM | 8.36 µM | 25.7 µM | 1.9 | 6.6 | 6 |  |
| Cc1ccc(NC(=O)CSc2ncnn2-c2ccc(Cl)cc2Cl)c(Br)c1 | > 184 µM | > 184 µM | > 184 µM |  |  |  |  |  |  |  |  |  |  |  |  |  |  |
| CC(C)Nc1cccnc1N1CCN(C(=O)c2cc3cc(NS(C)(=O)=O)ccc3[nH]2)CC1.CS(=O)(=O)O [DELAVIRDINE MESYLATE] |  |  |  |  |  |  | inactive | inactive | inactive | inactive | 0.06 µM | 1.72 µM | 2.23 µM | 52.8 | 1.9 | 68.3 |  |
| O=C(CSc1ncnn1-c1ccc(Cl)cc1Cl)Nc1ccc(Cl)cc1Cl | 34.4 µM | > 172 µM | 172 µM | 5 | < 1 |  |  |  |  |  |  |  |  |  |  |  |  |
| Cc1cn([C@H]2C[C@H](N=[N+]=[N-])[C@@H](CO)O2)c(=O)[nH]c1=O [ZIDOVUDINE] | 0.0076 µM | 0.0033 µM | > 88.3 µM | > 11600 | > 28300 |  | inactive | inactive | inactive | inactive | 0.02 µM | 0.011 µM | 0.0049 µM | 0.71 | 1.4 | 0.32 |  |
| O=C(CSc1ncnn1-c1ccc(Cl)cc1Cl)Nc1ccccc1F | > 38.4 µM | > 38.4 µM | 38.4 µM | < 1 | < 1 |  |  |  |  |  |  |  |  |  |  |  |  |
| O=C(CSc1ncnn1-c1ccc(Cl)cc1Cl)Nc1ccccc1[N+](=O)[O-] | 2.78 µM | > 187 µM | 187 µM | 67 | < 1 |  | inactive | inactive | inactive | inactive | 9.45 µM | 7.42 µM | 8.51 µM | 1.8 | 2.3 | 2.1 | > 471 µM |
